Compound activity deposited in PubChem by several laboratories.
HCV core dimer = blocks dimerization of HCV core protein; TR-FRET GST/Flag-core106 dimerization, 1536-well; inhibition, % at 5 µM; 300,000 compounds, 0.33% hits;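 active = inhibition above the mean of all tested compounds plus 3 SD, set per screening campaign, cut at about 45% in these data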
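Assay system: GST-tagged and Flag-tagged HCV core protein residues 1-106 / Times: compound-protein-antibody incubation 4 h at 22.5 °C / Signal: time-resolved FRET, ex 340 nm, em 617 and 671 nm / Evaluation: % inhibition based on acceptor/donor emission ratio / Benchmarks: wells lacking GST-core106 and wells with excess unlabelled core106 / Repeats: singlicate, one well per compound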
UBC9 SUMO inh = SUMOylation inhibition. P63279. HTRF SUMOylation assay, SAE1/SAE2 + UBC9, in vitro. inhibition, % at 35 µM. 290,000 compounds, 0.36% hits. AID 2006; in the data active = inhibition above about 50%, passing the limit was not always enough
Target sequence (P63279 whole entry, looked up): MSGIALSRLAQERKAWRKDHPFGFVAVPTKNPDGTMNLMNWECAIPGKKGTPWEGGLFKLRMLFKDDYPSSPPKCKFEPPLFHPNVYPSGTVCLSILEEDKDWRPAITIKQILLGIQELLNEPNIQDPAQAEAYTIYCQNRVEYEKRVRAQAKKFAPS
NS3 helicase inh = inhibitors of Hepatitis C virus NS3 helicase; inhibition, % at 10.9 µM; NS3 helicase DNA unwinding, Cy5 molecular beacon fluorescence; 290,000 compounds, 0.56% hits;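 active = inhibition above the mean of all tested compounds plus 3 SD, set per campaign, cut at about 35% in these data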;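 note: 0% = DMSO wells and 100% = thioflavine S control wells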
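Assay system: hepatitis C virus NS3 helicase domain fragment enzyme. Also added: annealed dual-labelled DNA beacon duplex, ATP-started. Timing: 1 h reaction at 25 °C, ATP-initiated. Technique: Cy5 fluorescence at 0 and 60 min, beacon hairpin quenching. Evaluation: % inhibition of unwinding. Replication: one well per compound.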
PHOSPHO1 inh = PHOSPHO1 (human) inhibition; 290,000 compounds, 1.1% hits; recombinant PHOSPHO1, absorbance phosphatase assay; AID 1565; Q8TCT1; inhibition, % at 13.3 µM; in the data active = inhibition above about 60%
VIM-2 inh = blocks Pseudomonas aeruginosa VIM-2 metallo-beta-lactamase. 290,000 compounds, 0.89% hits. purified VIM-2, nitrocefin hydrolysis, epi-absorbance fluorescence. inhibition, % at 5.6 µM;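 active = inhibition above the mean of all tested compounds plus 3 SD, cutoff set per screening run, cut at about 7.5% in these data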;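 note: red hydrolysis product quenches plate fluorescence so inhibitors raise well fluorescence; 0% = enzyme with DMSO and 100% = DMSO without enzyme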
IMP-1 inh = blocks Pseudomonas aeruginosa IMP-1 metallo-beta-lactamase; purified IMP-1, nitrocefin hydrolysis, epi-absorbance fluorescence; inhibition, % at 5.6 µM; 290,000 compounds, 0.45% hits; AID 1556;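 active = inhibition above the mean plus 3 SD of all compounds in the same screening run, cut at about 4.5% in these data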;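 note: 0% = IMP-1 with DMSO and 100% = DMSO wells lacking enzyme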
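System: Purified IMP-1 | Read-out basis: Percent enzyme inhibition | Controls: IMP-1 with DMSO as 0%, enzyme-free DMSO as 100% | Replicates: One well per compound | Doses: 5.6 µM nominal single concentration | Detection: Epi-absorbance fluorescence, 480 nm excitation, 530 nm emission | Incubation: 25 °C, 15 min preincubation, 25 min reaction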
NS3 hel confirm = confirmation of Hepatitis C virus NS3 helicase inhibitors; 1,600 compounds, 31% hits; inhibition, % at 10.9 µM; shares compounds with NS3 helicase inh; NS3 helicase DNA unwinding, Cy5 molecular beacon fluorescence; AID 1943;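 active = inhibition above the mean of all tested compounds plus 3 SD, cutoff set per campaign, cut at about 36% in these data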
DNA FID counter = intercalator displacement, NS3 helicase counter-screen; shares compounds with NS3 helicase inh; DNA fluorescent intercalator displacement, fluorescence; inhibition, % at 7.9 µM; 1,600 compounds, 4% hits; in the data active = inhibition above about 37%;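 note: 0% = vehicle and 100% = reference compound; higher means more displacement of ethidium bromide from the DNA hairpin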
The depositor's hits bear a star; x = no result shown. Compounds with a hit are over-represented: about 3.1% of the library has one in this group of screens.

SMILES	HCV core dimer	UBC9 SUMO inh	NS3 helicase inh	PHOSPHO1 inh	VIM-2 inh	IMP-1 inh	NS3 hel confirm	DNA FID counter
Cc1cc(OC(C)C(=O)NCC2CCC(C(=O)O)CC2)c2c3c(c(=O)oc2c1)CCC3 (configuration not stated)	3.2	28.3	0.9	34.4	0.3	-3.8	x	x
CCOc1ccc(NC(=O)c2c(O)[nH]c(=O)[nH]c2=O)cc1	9.0	x	x	x	x	x	x	x
CN1CCC(N(C)c2ncnc3ccc(Br)cc23)CC1	x	4.1	-2.6	16.6	-0.8	-0.6	x	x
CCc1ccc(N2C(=O)NC(=O)/C(=C\c3cc(C)n(-c4cc(C(=O)O)cc(C(=O)O)c4)c3C)C2=O)cc1	8.7	10.0	40.2*	10.6	2.6	2.3	-4.9	4.9
Cc1ccc(N2C(=O)NC(=O)/C(=C/c3ccc(-c4ccc(C(=O)O)c(Cl)c4)o3)C2=O)cc1	7.3	24.6	39.3*	-0.6	-0.9	-2.3	36.5*	9.5
